Test results taken from ChEMBL document CHEMBL3091281, “Neuroprotective benzyl benzoate glycosides from Disporum viridescens roots in HT22 hippocampal neuronal cells” (J Nat Prod, 2013).
The source made the active and inactive calls. The rule behind the calls is not given here.

Columns and labels:
[1] = tested on: BV-2 (Mus musculus); assay: Cytotoxicity against mouse BV2 cells
[2] = tested on: BV-2 (Mus musculus); assay: Antiinflammatory activity in mouse BV2 cells assessed as inhibition of LPS-stimulated NO production at 10 to 100 uM by Griess assay
[3] = tested on: HT-22; assay: Cytotoxicity against mouse HT22 cells; type: cell-based
Method in brief: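 MTT viability assay in BV2 and HT22 cells, compounds tested without glutamate.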

[4] = tested on: HT-22; assay: Neuroprotective activity against L-glutamate-induced neurotoxicity in mouse HT22 cells assessed as cell viability at 10 to 100 uM incubated 1 hr prior to L-glutamate-challenge measured after 12 hrs by MTT assay; type: functional, cell-based
Method in brief: (§1)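 Mouse hippocampal HT22 cells seeded at 3 × 10^4 per well in DMEM, pretreated 1 h with compound in DMSO (0.1% final), then exposed to 5 mM L-glutamate; viability by MTT after further 12 h.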

[5] = tested on: HT-22; assay: Neuroprotective activity against L-glutamate-induced neurotoxicity in mouse HT22 cells assessed as GSH/GSSG ratio at 50 uM incubated 1 hr prior to L-glutamate-challenge measured after 12 hrs (reference value: 1.105 +/- 0.112); type: functional
[6] = tested on: HT-22; assay: Neuroprotective activity against L-glutamate-induced neurotoxicity in mouse HT22 cells assessed as SOD activity at 100 uM incubated 1 hr prior to L-glutamate-challenge measured after 12 hrs by xanthine-xanthine oxidase reaction (reference value: 16.10 +/- 0.54 U/mg protein); type: functional
[7] = tested on: HT-22; assay: Neuroprotective activity against L-glutamate-induced neurotoxicity in mouse HT22 cells assessed as GR activity at 100 uM incubated 1 hr prior to L-glutamate-challenge measured after 12 hrs (reference value: 0.94 +/- 0.19 mU/mg protein); type: functional
[8] = tested on: HT-22; assay: Neuroprotective activity against L-glutamate-induced neurotoxicity in mouse HT22 cells assessed as GSH/GSSG ratio at 100 uM incubated 1 hr prior to L-glutamate-challenge measured after 12 hrs (reference value: 1.105 +/- 0.112); type: functional
[9] = tested on: HT-22; assay: Induction of JNK phosphorylation in mouse HT22 cells at 100 uM after 0.5 to 12 hrs by Western blotting analysis; type: cell-based
Method in brief: (§2)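 HT22 cells treated 30 min (kinases) or 12 h (HO-1) at stated concentrations or times; lysed in RIPA with protease and phosphatase inhibitors, 30 μg protein on 10% SDS-PAGE, PVDF transfer, overnight 4 °C primary antibodies (HO-1, ERK/p-ERK, JNK/p-JNK, p38/p-p38, β-actin), ECL detection.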

[10] = target: MAP kinase p38 (Mus musculus) (UniProt P47811+O08911+Q9WUI1+Q9Z1B7); assay: Induction of p38 phosphorylation in mouse HT22 cells at 100 uM after 0.5 to 12 hrs by Western blotting analysis; type: cell-based; conditions: HT-22
Method in brief: as §2

[11] = tested on: HT-22; assay: Neuroprotective activity against L-glutamate-induced neurotoxicity in mouse HT22 cells assessed as cell viability at 100 uM incubated 1 hr prior to L-glutamate-challenge measured after 12 hrs by MTT assay in presence of SnPP; type: functional, cell-based
Method in brief: as §1

[12] = tested on: HT-22; assay: Neuroprotective activity against L-glutamate-induced neurotoxicity in mouse HT22 cells assessed as GR activity at 50 uM incubated 1 hr prior to L-glutamate-challenge measured after 12 hrs (reference value: 0.94 +/- 0.19 mU/mg protein); type: functional
[13] = tested on: HT-22; assay: Antioxidant activity in mouse HT22 cells assessed as HO-1 protein expression after 0.5 to 12 hrs by Western blotting analysis; type: functional, cell-based
Method in brief: as §2

[14] = tested on: HT-22; assay: Antioxidant activity in mouse HT22 cells assessed as HO-1 protein expression at 100 uM by Western blotting analysis; type: functional, cell-based; conditions: TDE = time-dependent effect
Method in brief: as §2

[15] = tested on: HT-22; assay: Neuroprotective activity against L-glutamate-induced neurotoxicity in mouse HT22 cells assessed as GSH-Px activity at 10 uM incubated 1 hr prior to L-glutamate-challenge measured after 12 hrs (reference value: 0.036 +/- 0.001 mU/mg protein); type: functional
[16] = tested on: HT-22; assay: Neuroprotective activity against L-glutamate-induced neurotoxicity in mouse HT22 cells assessed as GSH-Px activity at 50 uM incubated 1 hr prior to L-glutamate-challenge measured after 12 hrs (reference value: 0.036 +/- 0.001 mU/mg protein); type: functional
[17] = tested on: HT-22; assay: Neuroprotective activity in mouse HT22 cells assessed as HO-1 protein expression at 100 uM by Western blotting analysis in presence of SP600125; type: functional, cell-based
Method in brief: as §2

[18] = tested on: HT-22; assay: Induction of ERK phosphorylation in mouse HT22 cells at 100 uM after 0.5 to 12 hrs by Western blotting analysis; type: cell-based
Method in brief: as §2

[19] = tested on: HT-22; assay: Neuroprotective activity against L-glutamate-induced neurotoxicity in mouse HT22 cells assessed as GR activity at 10 uM incubated 1 hr prior to L-glutamate-challenge measured after 12 hrs (reference value: 0.94 +/- 0.19 mU/mg protein); type: functional
[20] = tested on: HT-22; assay: Neuroprotective activity against L-glutamate-induced neurotoxicity in mouse HT22 cells assessed as SOD activity at 50 uM incubated 1 hr prior to L-glutamate-challenge measured after 12 hrs by xanthine-xanthine oxidase reaction (reference value: 16.10 +/- 0.54 U/mg protein); type: functional
[21] = tested on: HT-22; assay: Neuroprotective activity against L-glutamate-induced neurotoxicity in mouse HT22 cells assessed as SOD activity at 10 uM incubated 1 hr prior to L-glutamate-challenge measured after 12 hrs by xanthine-xanthine oxidase reaction (reference value: 16.10 +/- 0.54 U/mg protein); type: functional
[22] = tested on: HT-22; assay: Neuroprotective activity in mouse HT22 cells assessed as HO-1 protein expression at 100 uM by Western blotting analysis in presence of SB203580; type: functional, cell-based
Method in brief: as §2

[23] = tested on: HT-22; assay: Neuroprotective activity against L-glutamate-induced neurotoxicity in mouse HT22 cells assessed as GSH/GSSG ratio at 10 uM incubated 1 hr prior to L-glutamate-challenge measured after 12 hrs (reference value: 1.105 +/- 0.112); type: functional
[24] = tested on: HT-22; assay: Neuroprotective activity in mouse HT22 cells assessed as HO-1 protein expression at 100 uM by Western blotting analysis in presence of PD98059; type: functional, cell-based
Method in brief: as §2

[25] = tested on: HT-22; assay: Neuroprotective activity against L-glutamate-induced neurotoxicity in mouse HT22 cells assessed as GSH/GSSG ratio incubated 1 hr prior to L-glutamate-challenge measured after 12 hrs; type: functional, cell-based
[26] = tested on: HT-22; assay: Antioxidant activity in mouse HT22 cells assessed as HO-1 protein expression at 100 uM after 6 to 18 hrs by Western blotting analysis; type: functional, cell-based
Method in brief: as §2

[27] = tested on: HT-22; assay: Neuroprotective activity against L-glutamate-induced neurotoxicity in mouse HT22 cells assessed as GSH-Px activity at 100 uM incubated 1 hr prior to L-glutamate-challenge measured after 12 hrs (reference value: 0.036 +/- 0.001 mU/mg protein); type: functional

In the case of `C[C@@H]1O[C@@H](Oc2ccc(O)c(O)c2C(=O)OCc2ccccc2O[C@@H]2O[C@H](CO)[C@@H](O)[C@H](O)[C@H]2O)[C@H](O)[C@H](O)[C@H]1O`, the Activity [1] is reported as “Toxic”, the Activity [2] is reported as “Active” and the Activity [3] is reported as “Toxic”.

`COc1ccc(O[C@@H]2O[C@@H](C)[C@H](O)[C@@H](O)[C@H]2O)c(C(=O)OCc2ccccc2O[C@@H]2O[C@H](CO)[C@@H](O)[C@H](O)[C@H]2O)c1O` was tested, and the Activity [1] was “Toxic”, the Activity [2] was “Active” and the Activity [3] was “Toxic”. The Activity [4] was “Active”.

In the case of `COc1c(O)ccc(O[C@@H]2O[C@@H](C)[C@H](O)[C@@H](O)[C@H]2O)c1C(=O)OCc1ccccc1O[C@@H]1O[C@H](CO)[C@@H](O)[C@H](O)[C@H]1O`, the Activity [1] is reported as “Toxic”, the Activity [2] is reported as “Active” and the Activity [3] is reported as “Toxic”. For the same molecule, the Activity [4] was “Active”.

For `COc1c(O)ccc(O[C@@H]2O[C@@H](C)[C@H](O)[C@@H](O)[C@H]2O)c1C(=O)OCc1ccccc1O[C@@H]1O[C@@H](C)[C@H](O)[C@@H](O)[C@H]1O`, the Activity [1] was “Toxic”, the Activity [2] was “Active” and the Activity [3] was “Toxic”. For the same molecule, the Activity [4] was “Active”.

Work on `COc1c(O)ccc(O[C@@H]2O[C@@H](C)[C@H](OC(C)=O)[C@@H](O)[C@H]2O)c1C(=O)OCc1ccccc1O[C@@H]1O[C@H](CO)[C@@H](O)[C@H](O)[C@H]1O` yielded a Ratio [5] of 2.3, an Activity [6] of 30.71 U/mg and an Activity [7] of 1.14 mU/mg. For the same molecule, the Ratio [8] was 2.824, the Activity [1] was “Toxic” and the Activity [9] was “inactive”. For the same molecule, the Activity [2] was “Active”, the Activity [3] was “Toxic” and the Activity [10] was “inactive”. The Activity [11] was “inactive”, the Activity [4] was “Active” and the Activity [12] was 0.9 mU/mg. For the same molecule, the Activity [13] was “Dose-dependent effect”, the Activity [14] was “tde” and the Activity [15] was 0.056 mU/mg. The Activity [16] was 0.055 mU/mg, the Activity [17] was “Active” and the Activity [18] was “Active”. For the same molecule, the Activity [19] was 0.72 mU/mg, the Activity [20] was 29.05 U/mg and the Activity [21] was 29.78 U/mg. The Activity [22] was “Active”, the Ratio [23] was 1.594 and the Activity [24] was “inactive”. For the same molecule, the Activity [25] was “Dose-dependent effect”, the Activity [26] was “Active” and the Activity [27] was 0.059 mU/mg.

In the case of `O=C(OCc1ccccc1O[C@@H]1O[C@H](CO)[C@@H](O)[C@H](O)[C@H]1O)c1c(O)cccc1O[C@@H]1O[C@H](CO)[C@@H](O)[C@H](O)[C@H]1O`, the Activity [1] is reported as “Toxic”, the Activity [2] is reported as “Active” and the Activity [3] is reported as “Toxic”.
